High-throughput results as filed in PubChem.
T cruzi inh: blocks replication of Trypanosoma cruzi. T. cruzi beta-gal in NIH3T3, luminescence, 90 h. inhibition, % (test concentration not listed). hit rate 1.4% among 300,000. AID 1885;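 active = mean inhibition across valid replicates above about 55%, limit read from the data; inconclusive = mean below that limit but half or more replicates reach it; inactive = mean below it, under half of replicates reach it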;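 note: signal also drops with host cell toxicity which is not excluded here; 0% = plate median of DMSO wells and 100% = zero luminescence signal; higher percent means less beta-gal luminescence so fewer parasites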
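Assay system: NIH/3T3 fibroblasts plus reporter T. cruzi. Amount: NIH/3T3 cells, 5,000 per well. Buffer or medium: DMEM, 2% fetal bovine serum. Doses: compound pinned at 50 nL/well, DMSO. Schedule: ≥90 h infection period, 3 h prior cell attachment. Signal: luminescent β-galactosidase signal after 60 min lysis. Read-out: parasite load inhibition, %.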
pCIP destab: compounds decreasing mouse p/CIP protein stability. Q05BA5. hit rate 0.01% among 290,000. F442A p/CIP-EGFP cells, EGFP fluorescence, 16 h. decrease of EGFP signal, % at 10 µM;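 active = EGFP signal decrease of at least 30% at 10 µM or well 3 SD below plate mean, unless failing retest; inactive = the rest, including hits failing retest or dose response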
UBC13 polyUb: human UBC13 polyubiquitination inhibition | P61088 | UBC13 polyubiquitin chain formation, TR-FRET | inhibition, % at 20 µM | hit rate 0.47% among 330,000 | AID 485273; in the data active = inhibition above about 45%, passing the limit was not always enough; inconclusive = no clear call, values can overlap the other calls
PP1 inh: counter-screen for PP5 inhibitors: inhibitors of human PP1-alpha. P62136. hit rate 0.9% among 320,000. AID 2235. purified PP1alpha, OMFP fluorescence. inhibition, % at 6.7 µM;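 active = inhibition above the mean inhibition of all tested compounds plus 3 SD, computed separately for each screening campaign, cut at about 15% in these data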
AI-2 QS mod: modulates the Vibrio harveyi AI-2 quorum sensing system | Vibrio harveyi JMH597 AI-2 luminescence/OD600 ratio, 9 h; stronger effect = lower value; strain lacks LuxN and CqsS sensors; 0 = neutral-control median | activity change, % at 7.5 µM | hit rate 0.4% among 300,000 | AID 2094; in the data active = activity change below about -75%, passing the limit was not always enough; inconclusive = no clear call, values can overlap the other calls;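 note: luminescence divided by OD600 gain over 9 h not by final OD600 alone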
* hit, by the source's call; u = inconclusive; x = no result shown. Hits are enriched below; roughly 2.8% of the tested compounds scored in any of these assays.

SMILES | T cruzi inh | pCIP destab | UBC13 polyUb | PP1 inh | AI-2 QS mod
CCc1cccc(C)c1NC(=O)CCNC(=O)c1cccc(C)c1 | -6.8 | 19.3 | 6.4 | -3.8 | 6.5
COc1ccc(/C=C2\SC(=S)N(CCCC(=O)N3CCN(C)CC3)C2=O)cc1 | 59.8* | -20.1 | -6.2 | 1.3 | x
c1ccc(Cc2ccc(OCCCNC3CCCC3)cc2)cc1 | 67.2* | -7.3 | 24.9 | -0.1 | -12.8
CCOC(=O)C1=C(CC)Nc2ccccc2N=C1NC(=O)c1cc(C)on1 | x | x | -1.6 | 0.5 | x
N/C(=N\OC(=O)COc1ccc(Cl)cc1Cl)c1ccncc1 | x | -6.4 | x | x | x
S=C(NC1CCCCC1)N1CCn2cccc2C1c1cccnc1 (stereo unspecified) | 54.6* | 6.3 | -1.4 | -2.3 | 3.2
Cn1c(N2CCOCC2)c(C#N)c2ccccc21 | -7.2 | -23.2 | 3.6 | 1.2 | 19.9
CC(Sc1nnc(C2CC2)n1C1CC1)C(=O)Nc1cccc(S(=O)(=O)N(C)C)c1 (stereo unspecified) | x | x | -5.8 | -2.9 | x
O=C1CC(=C2c3ccccc3-c3ccccc32)C(=O)N1CCN1CCN(c2ccccc2)CC1 | -6.8 | x | -15.6 | 17.2* | 34.3
COc1cc(/C=C/C(=O)c2ccc([N+](=O)[O-])o2)ccc1O | u | x | -35.6 | -1.3 | -174.9*
COc1cccc(C(=O)O/N=C(\N)Cc2ccc(Cl)cc2)c1 | 3.1 | -4.2 | 2.0 | -2.8 | -92.4*
CSc1nc(SCC(=O)NC(c2ccccc2)c2ccccc2)c2c3c(sc2n1)CN(C)CC3 | 64.3* | -5.8 | 13.2 | 15.5* | 28.1
CCOc1cc(CO)cc(Br)c1OCC(=O)Nc1ccccc1C | -12.4 | 3.0 | 10.0 | -2.2 | -1.6
O=c1[nH]c(Nc2nc3ccccc3o2)nc2c1CCCC2 | 60.0* | -8.8 | 5.1 | 2.6 | 22.1
O=S(=O)(c1ccc2c(c1)C(O)c1ccccc1CC2)C(F)(F)F (stereo unspecified) | x | x | 12.9 | 3.3 | x
COc1ccc(C2CC(c3cccs3)=NN2C(=O)CCl)cc1OC (stereo unspecified) | 61.7* | -0.9 | -0.4 | -0.6 | -5.5
CCOc1ccc(S(=O)(=O)NCCC(=O)NCC(c2ccccc2OC)N2CCCC2)cc1 (stereo unspecified) | -9.5 | -2.4 | -3.1 | x | 15.7
CCOc1ccc(CN2CCN(Cc3cc4ccccc4[nH]3)CC2CCO)cc1 (stereo unspecified) | 59.9* | -19.5 | x | x | -25.1
c1ccc(-c2cnnc(-c3ccccn3)n2)cc1 | -14.1 | x | 2.1 | 2.8 | 10.8
Cc1ccc2nc(N(CCCN(C)C)C(=O)c3cc4ccccc4oc3=O)sc2c1 | 59.6* | 1.1 | 13.2 | 2.7 | 9.6
CCC(C(=O)OCC(=O)Nc1ccc(SC(F)F)cc1)c1ccccc1 (stereo unspecified) | 58.5* | -4.6 | x | x | -88.6*
CN1c2ccccc2N(C)C1(C)c1ccccc1 | 61.6* | -5.5 | x | -0.1 | 30.5
COc1ccc(CSc2nnc3[nH]c(=O)cc(N)n23)cc1 | -8.9 | -4.2 | 2.5 | -1.0 | -79.6*
Cc1ccc(C(=O)ON=C2CCN(c3ccc([N+](=O)[O-])cc3)CC2)cc1 | -24.9 | -0.2 | -12.4 | 15.7* | 5.2
COc1ccc(OC)c(CC(=O)Nc2ccc3c(c2)CCC3)c1 | 6.5 | 7.3 | -0.7 | 0.1 | 23.1
SMILES | T cruzi inh | pCIP destab | UBC13 polyUb | PP1 inh | AI-2 QS mod
Nc1c(C(=O)O)sc2nc(-c3ccccc3)cc(-c3ccc(Cl)cc3)c12 | 3.7 | 8.3 | -6.9 | 5.0 | 49.4
COc1ccc(/C=C/c2nc(N)nc(-c3ccccc3O)n2)cc1OC | 66.9* | 3.9 | 16.0 | -4.9 | 5.4
O=C(CSc1nnc(COc2ccc(Cl)cc2)o1)N1c2ccccc2CCc2ccccc21 | 66.2* | -9.8 | -7.8 | 7.6 | 13.5
CCn1cc(C(=O)NCc2ccc3c(c2)OCO3)c(=O)c2cc(F)c(N3CCN(C)CC3)cc21 | 59.7* | -12.5 | 21.0 | 3.2 | 2.1
C#CCOCCOCCOCCNc1nc(N2CCN(C(=O)[C@H](Cc3ccc(O)cc3)n3cc([C@@H](N)CC(C)C)nn3)CC2)nc(N2CCN(C(=O)[C@H](Cc3ccc(O)cc3)n3cc([C@@H](N)CC(C)C)nn3)CC2)n1 | -17.2 | -2.9 | 63.3* | 10.7 | 4.1
O=C(N/N=C\c1cccc(F)c1)c1ccc(Cn2cc(Br)c([N+](=O)[O-])n2)o1 | 68.0* | 5.1 | 12.0 | -0.5 | 22.3
O=c1c2cc(N3CCOCC3)ccc2[nH]c(=S)n1Cc1ccc(Cl)cc1 | -1.7 | -8.4 | 4.7 | 3.4 | 7.9
O=c1c2ccc(Cl)cc2nc(-c2cccc(C(F)(F)F)c2)n1O | -7.6 | -3.2 | -1.8 | 16.4* | -68.8
CC(=O)c1ccc(NC(=O)c2ccc([N+](=O)[O-])o2)cc1 | 5.8 | -5.9 | -16.3 | x | -91.4*
O=C(N/N=C\c1ccc2c(c1)OCO2)c1ccc(Cn2cc(Br)c([N+](=O)[O-])n2)o1 | 55.6* | -23.9 | -1.5 | -1.4 | 19.1
CCOc1ccc(N=Nc2c(=O)[nH]n3c(=O)c4c([nH]c23)CCCC4)cc1 | -2.6 | -3.2 | -265.1 | 12.3 | 29.9
COc1ccc(CCC(=O)N/N=C\c2cccs2)cc1 | -20.9 | -2.9 | 1.8 | -2.0 | 7.7
CCN1CCN(c2ccc(S(=O)(=O)N3CCCCC3)cc2NC(=O)Cc2ccc(Cl)c(Cl)c2)CC1 | 63.0* | x | 17.1 | 0.1 | -10.9
COc1ccc(CCNC(=O)C2CCCN(S(=O)(=O)c3ccc(F)cc3)C2)cc1 (stereo unspecified) | -5.2 | -4.4 | -7.2 | -2.3 | 7.2
COc1ccc(S(=O)(=O)N2CCOCC2)cc1NC(=O)CSc1cccc[n+]1[O-] | -12.1 | 11.4 | 4.7 | -2.5 | 24.9
COc1cc(/C=C2\N=C(c3ccccc3)OC2=O)ccc1OCc1c(C)no[n+]1[O-] | -8.5 | -13.7 | 0.8 | 1.6 | 6.3
O=C(Cc1ccc(Cl)cc1)NCC(=O)N1CCCCCC1 | -5.5 | -2.9 | -5.4 | -2.3 | -8.9
COc1ccccc1NS(=O)(=O)c1cc(NC(=O)C2CCC2)ccc1N1CCCCC1 | 57.3* | -17.4 | -13.7 | 7.7 | 5.9
